Here are results for four molecules from ChEMBL document CHEMBL3769331, “Discovery of a new selective inhibitor of A Disintegrin And Metalloprotease 10 (ADAM-10) able to reduce the shedding of NKG2D ligands in Hodgkin's lymphoma cell models” (Eur J Med Chem, 2016).

Structures are written as SMILES.

In data set [1] the target is Matrix metalloproteinase-14 (Homo sapiens, UniProt P50281). The data set can be described thus: Inhibition of recombinant human MMP-14 using Mca-Lys-Pro-Leu-Gly-Leu-Dap(Dnp)-Ala-Arg-NH2 as substrate after 3 hrs by fluorometric assay. In a few lines: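 MMP-14 catalytic domain, final 1.0 nM, preincubated with inhibitor for 3 h at 25 °C in Tris 50 mM pH 7.5, NaCl 150 mM, CaCl2 10 mM, Brij-35 0.05%, DMSO 1%. Substrate final 2 µM. Fluorescence (ex 325/em 400 nm) read every 15 s for 20 min. Duplicates; IC50 from the vi/vo equation.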

The target of data set [2] is T1, Disintegrin and metalloproteinase domain-containing protein 10 (Homo sapiens, UniProt O14672).
T1 sequence (O14672 whole entry): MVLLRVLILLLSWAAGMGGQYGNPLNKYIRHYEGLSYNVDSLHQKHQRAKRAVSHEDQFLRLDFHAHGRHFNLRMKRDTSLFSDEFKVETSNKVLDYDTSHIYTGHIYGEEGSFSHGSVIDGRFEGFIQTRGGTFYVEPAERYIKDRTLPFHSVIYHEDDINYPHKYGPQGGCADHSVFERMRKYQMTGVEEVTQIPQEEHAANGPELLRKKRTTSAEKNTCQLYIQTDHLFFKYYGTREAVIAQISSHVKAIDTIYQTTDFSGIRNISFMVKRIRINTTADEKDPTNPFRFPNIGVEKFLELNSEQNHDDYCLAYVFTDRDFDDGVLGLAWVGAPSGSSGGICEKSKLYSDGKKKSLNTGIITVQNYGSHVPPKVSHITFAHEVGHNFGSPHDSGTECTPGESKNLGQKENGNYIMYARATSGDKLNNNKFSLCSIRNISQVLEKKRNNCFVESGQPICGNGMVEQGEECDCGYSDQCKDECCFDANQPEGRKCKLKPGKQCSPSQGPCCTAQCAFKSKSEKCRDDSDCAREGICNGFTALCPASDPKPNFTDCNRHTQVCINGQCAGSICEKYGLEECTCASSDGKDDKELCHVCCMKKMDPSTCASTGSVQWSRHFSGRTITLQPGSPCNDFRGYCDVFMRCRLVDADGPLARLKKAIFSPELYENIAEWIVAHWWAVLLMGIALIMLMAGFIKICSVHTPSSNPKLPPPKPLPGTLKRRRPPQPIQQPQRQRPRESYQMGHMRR
The data set can be described thus: Inhibition of recombinant human ADAM-10 using Mca-Lys-Pro-Leu-Gly-Leu-Dap(Dnp)-Ala-Arg-NH2 as substrate after 1 hr by fluorometric assay. In a few lines:
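Recombinant human ADAM-10, final 20 nM, preincubated with inhibitor for 1 h at 37 °C in Tris 25 mM pH 9, ZnCl2 25 µM, Brij-35 0.005%. Substrate final 10 µM. Fluorescence (ex 325/em 400 nm) read every 15 s for 20 min. Duplicates; IC50 from vi/vo = 1/(1+[I]/IC50).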

The target of data set [3] is T2, Disintegrin and metalloproteinase domain-containing protein 17 (Homo sapiens, UniProt P78536). The data set can be described thus: Inhibition of recombinant human ADAM-17 using Mca-Lys-Pro-Leu-Gly-Leu-Dap(Dnp)-Ala-Arg-NH2 as substrate after 30 mins by fluorometric assay. The method in brief:
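Recombinant human ADAM-17, final 5 nM, preincubated with inhibitor for 30 min at 37 °C in Tris 25 mM pH 9, ZnCl2 25 µM, Brij-35 0.005%. Substrate final 2 µM. Fluorescence (ex 325/em 400 nm) read every 15 s for 20 min. Duplicates; IC50 from vi/vo = 1/(1+[I]/IC50).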

In data set [4] the target is Matrix metalloproteinase-9 (Homo sapiens, UniProt P14780). The data set can be described thus: Inhibition of recombinant human MMP-9 using Mca-Lys-Pro-Leu-Gly-Leu-Dap(Dnp)-Ala-Arg-NH2 as substrate after 3 hrs by fluorometric assay. The method in brief: (§1)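 Pro-MMPs were activated with APMA: MMP-1 2 mM for 2 h, MMP-2 2 mM for 1 h, MMP-9 1 mM for 1 h, all at 37 °C. Final enzyme: MMP-1 2.0 nM, MMP-2 0.56 nM, MMP-9 1.3 nM. Enzyme was preincubated with inhibitor for 3 h at 25 °C in Tris 50 mM pH 7.5, NaCl 150 mM, CaCl2 10 mM, Brij-35 0.05%, DMSO 1%. Substrate final 2 µM. Fluorescence (ex 325/em 400 nm) read every 15 s for 20 min. Duplicates; IC50 from vi/vo = 1/(1+[I]/IC50).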
Chain of Matrix metalloproteinase-9 (P14780 whole entry): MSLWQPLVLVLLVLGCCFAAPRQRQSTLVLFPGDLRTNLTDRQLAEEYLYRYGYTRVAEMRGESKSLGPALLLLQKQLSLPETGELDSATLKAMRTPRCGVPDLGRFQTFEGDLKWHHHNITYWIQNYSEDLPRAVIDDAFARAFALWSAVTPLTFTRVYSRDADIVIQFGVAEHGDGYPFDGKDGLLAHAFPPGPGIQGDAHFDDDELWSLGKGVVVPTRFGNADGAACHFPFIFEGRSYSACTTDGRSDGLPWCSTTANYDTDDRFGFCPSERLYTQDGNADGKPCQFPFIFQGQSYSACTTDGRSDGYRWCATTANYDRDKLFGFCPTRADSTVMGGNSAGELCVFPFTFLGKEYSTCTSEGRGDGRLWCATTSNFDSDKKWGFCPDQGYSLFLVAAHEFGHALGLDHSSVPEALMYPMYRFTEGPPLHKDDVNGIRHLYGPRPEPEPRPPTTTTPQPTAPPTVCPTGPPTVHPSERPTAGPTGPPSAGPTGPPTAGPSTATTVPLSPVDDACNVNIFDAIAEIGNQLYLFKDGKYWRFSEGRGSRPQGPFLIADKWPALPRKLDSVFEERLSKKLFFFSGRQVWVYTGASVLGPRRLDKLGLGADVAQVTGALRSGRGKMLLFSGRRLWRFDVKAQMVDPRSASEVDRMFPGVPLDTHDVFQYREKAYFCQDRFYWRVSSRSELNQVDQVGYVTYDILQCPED

The target of data set [5] is 72 kDa type IV collagenase (Homo sapiens, UniProt P08253). As to the kind of experiment: Inhibition of recombinant human MMP-2 using Mca-Lys-Pro-Leu-Gly-Leu-Dap(Dnp)-Ala-Arg-NH2 as substrate after 3 hrs by fluorometric assay. The method in brief:
as §1

The target of another data set is T3, Interstitial collagenase (Homo sapiens, UniProt P03956).
T3 sequence (P03956 whole entry): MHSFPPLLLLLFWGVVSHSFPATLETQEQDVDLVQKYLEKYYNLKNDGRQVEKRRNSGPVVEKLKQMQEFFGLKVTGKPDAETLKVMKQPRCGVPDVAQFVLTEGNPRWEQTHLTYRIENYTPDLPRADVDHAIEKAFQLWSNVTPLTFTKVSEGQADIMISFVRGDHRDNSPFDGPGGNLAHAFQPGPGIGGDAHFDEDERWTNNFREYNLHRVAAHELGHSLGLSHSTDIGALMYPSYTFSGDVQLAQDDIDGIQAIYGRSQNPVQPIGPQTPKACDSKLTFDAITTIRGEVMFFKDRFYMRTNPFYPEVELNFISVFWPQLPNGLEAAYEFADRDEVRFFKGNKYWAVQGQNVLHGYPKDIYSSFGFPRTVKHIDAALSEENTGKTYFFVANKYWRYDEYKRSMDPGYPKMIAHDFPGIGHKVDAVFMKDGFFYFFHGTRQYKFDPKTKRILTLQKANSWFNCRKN
The data set can be described thus: Inhibition of human MMP-1 using Mca-Lys-Pro-Leu-Gly-Leu-Dap(Dnp)-Ala-Arg-NH2 as substrate after 3 hrs by fluorometric assay. In a few lines: as §1

The target of data set [6] is T1, Disintegrin and metalloproteinase domain-containing protein 10. As to the kind of experiment: Inhibition of ADAM-10 in human KM-H2 cells assessed as reduction in pervanadate-induced soluble ULBP3 shedding after 24 hrs by ELISA. In kind it is cell-based. The method in brief: (§2)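 Supernatants collected before and after 24 h inhibitor exposure, 10 to 0.1 µM. 100 µM sodium orthovanadate was activated to pervanadate with 100 µM H2O2 and added for 40 min before harvest. Soluble ULBP3 or ALCAM measured by ELISA.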
A general note: An ELISA detects its analyte on a solid surface through an enzyme-linked reagent.

Data set [7] shares this target. As to the kind of experiment: Inhibition of ADAM-10 in human KM-H2 cells assessed as reduction in pervanadate-induced soluble MICB shedding after 24 hrs by ELISA. The format is cell-based. The method in brief:
(§3)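 Supernatants taken from HL cultures before and after 24 h inhibitor exposure, 10 to 0.1 µM. 100 µM sodium orthovanadate was activated to pervanadate with 100 µM H2O2 and added for 40 min before harvest. Soluble MIC-B measured by ELISA against a MIC-B/Fc chimera standard curve. The DMSO+pervanadate supernatant was set as 100% shedding. Triplicate wells, 3 independent experiments.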

In data set [8] the target is T2, Disintegrin and metalloproteinase domain-containing protein 17. The data set can be described thus: Inhibition of ADAM-17 in human KM-H2 cells assessed as reduction in pervanadate-induced soluble ALCAM shedding after 24 hrs by ELISA. In kind it is cell-based. The method in brief: as §2
In data set [9] the target is T1, Disintegrin and metalloproteinase domain-containing protein 10. The data set can be described thus: Inhibition of ADAM-10 in human L428 cells assessed as reduction in pervanadate-induced soluble ULBP3 shedding after 24 hrs by ELISA. The format is cell-based, L-428. The method in brief: as §2
For data set [10] the target is unchanged. The data set can be described thus: Inhibition of ADAM-10 in human L428 cells assessed as reduction in pervanadate-induced soluble MICB shedding after 24 hrs by ELISA. In kind it is cell-based, L-428. In a few lines:
as §3

The target of data set [11] is T2, Disintegrin and metalloproteinase domain-containing protein 17. The data set can be described thus: Inhibition of ADAM-17 in human L428 cells assessed as reduction in pervanadate-induced soluble ALCAM shedding after 24 hrs by ELISA. In kind it is cell-based, L-428. In a few lines: as §2
Data set [12] has as its target T1, Disintegrin and metalloproteinase domain-containing protein 10. As to the kind of experiment: Inhibition of ADAM-10 in human L540 cells assessed as reduction in pervanadate-induced soluble ULBP3 shedding after 24 hrs by ELISA. The format is cell-based, L-540. In a few lines: as §2
The target is the same in data set [13]. As to the kind of experiment: Inhibition of ADAM-10 in human L540 cells assessed as reduction in pervanadate-induced soluble MICB shedding after 24 hrs by ELISA. In kind it is cell-based, L-540. In a few lines:
as §3

A short description of data set [14]: Cytotoxicity against human KM-H2 cells assessed as cell viability at 10 uM after 72 to 96 hrs by JC-1 staining-based fluorescence assay. The note with it: read-out: Activity. The method in brief: (§4)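 HL cell lines from DSMZ exposed to inhibitor at 10 µM for 72 and 96 h. Viability read as mitochondrial potential by staining with the dual-emission fluorescent probe JC-1.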

The nature of data set [15]: Cytotoxicity against human L428 cells assessed as cell viability at 10 uM after 72 to 96 hrs by JC-1 staining-based fluorescence assay. More on the design: species or system L-428. Conditions: read-out: Activity. The method in brief: as §4
A short description of data set [16]: Cytotoxicity against human L540 cells assessed as cell viability at 10 uM after 72 to 96 hrs by JC-1 staining-based fluorescence assay. On the set-up: species or system L-540. The note with it: read-out: Activity. The method in brief:
as §4

The term IC50 denotes the concentration that inhibits the measured activity by half.

T2 sequence (P78536 whole entry, the tested form may be a part): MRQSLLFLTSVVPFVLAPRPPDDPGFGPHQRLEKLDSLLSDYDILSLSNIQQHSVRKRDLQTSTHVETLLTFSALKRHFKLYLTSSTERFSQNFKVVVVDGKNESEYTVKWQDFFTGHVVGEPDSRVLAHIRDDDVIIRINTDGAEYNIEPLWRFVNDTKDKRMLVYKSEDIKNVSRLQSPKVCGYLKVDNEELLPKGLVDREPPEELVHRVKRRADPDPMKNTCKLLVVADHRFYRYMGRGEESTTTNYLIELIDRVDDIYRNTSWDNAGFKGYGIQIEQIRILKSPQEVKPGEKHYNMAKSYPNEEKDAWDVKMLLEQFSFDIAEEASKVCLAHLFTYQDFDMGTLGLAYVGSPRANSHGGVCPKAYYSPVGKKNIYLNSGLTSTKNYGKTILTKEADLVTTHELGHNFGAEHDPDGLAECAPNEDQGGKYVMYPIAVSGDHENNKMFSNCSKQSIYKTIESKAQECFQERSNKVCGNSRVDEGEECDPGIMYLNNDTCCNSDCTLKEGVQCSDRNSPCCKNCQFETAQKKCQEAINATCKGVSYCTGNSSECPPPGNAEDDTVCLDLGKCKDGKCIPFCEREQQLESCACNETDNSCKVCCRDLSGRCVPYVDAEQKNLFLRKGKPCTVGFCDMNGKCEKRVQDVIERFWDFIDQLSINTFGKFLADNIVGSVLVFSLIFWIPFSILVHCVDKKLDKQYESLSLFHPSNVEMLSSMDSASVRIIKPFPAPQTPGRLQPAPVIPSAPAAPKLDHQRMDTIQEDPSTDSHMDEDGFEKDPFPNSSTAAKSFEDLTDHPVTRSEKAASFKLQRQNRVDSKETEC
Chain of 72 kDa type IV collagenase (P08253 whole entry): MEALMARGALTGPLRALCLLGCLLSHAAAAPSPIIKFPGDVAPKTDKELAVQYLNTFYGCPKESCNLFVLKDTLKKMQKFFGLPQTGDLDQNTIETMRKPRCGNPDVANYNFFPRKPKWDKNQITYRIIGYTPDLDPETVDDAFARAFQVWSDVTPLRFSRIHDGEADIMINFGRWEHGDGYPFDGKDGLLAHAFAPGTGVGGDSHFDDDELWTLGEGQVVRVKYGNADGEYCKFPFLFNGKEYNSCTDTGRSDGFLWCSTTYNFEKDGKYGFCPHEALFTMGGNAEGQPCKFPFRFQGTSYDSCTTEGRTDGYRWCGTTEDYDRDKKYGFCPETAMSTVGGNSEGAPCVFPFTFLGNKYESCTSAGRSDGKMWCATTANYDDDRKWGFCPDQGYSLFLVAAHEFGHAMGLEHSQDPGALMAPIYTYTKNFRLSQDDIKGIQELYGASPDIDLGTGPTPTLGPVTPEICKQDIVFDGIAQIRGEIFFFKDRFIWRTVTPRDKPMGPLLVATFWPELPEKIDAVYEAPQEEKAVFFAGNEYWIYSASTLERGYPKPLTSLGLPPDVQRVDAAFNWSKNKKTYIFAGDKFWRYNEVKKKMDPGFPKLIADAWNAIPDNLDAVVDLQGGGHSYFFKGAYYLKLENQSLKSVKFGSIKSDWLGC

For `CNC(=O)[C@@H](NC(=O)[C@H](CCCc1ccccc1)[C@H](C)N(O)C=O)C(C)(C)C`, the IC50 in data set [1] amounted to 0.088 µM; in data set [2] it was 0.027 µM; in [3], 0.86 µM; in [4], 0.0051 µM; in [5], 0.0021 µM; at Interstitial collagenase it was 0.125 µM. For the same molecule, the IC50 was found to be 10 µM in [6]; 12 µM in data set [7]; 10 µM in [8]; 15 µM in data set [9]; 12 µM in data set [10]; 10 µM in [11]. Further, the IC50 in data set [12] came to 10 µM; in data set [13], 12 µM.

On to `O=C(NCCC[C@@H](NS(=O)(=O)c1ccc(OCc2cc(Br)cc(Br)c2)cc1)C(=O)NO)OCc1ccccc1`, for which the viability at 10 µM in data set [14], in [15] and in [16] was greater than 96% throughout. The IC50 in data set [6] stood at 15 µM; in data set [7], 15 µM; in [8], 0.5 µM; in data set [9] it was 10 µM; in data set [10] it was 15 µM; in data set [11], 0.1 µM. The values for the IC50 in [12] and in [13] were 12 µM and 15 µM, respectively.

With `Cc1cc(C#N)ccc1N1CCN(S(=O)(=O)N[C@H](CCCNC(=O)OCc2ccccc2)C(=O)NO)CC1`, the IC50 in [1] was 50 µM; in data set [2], 0.0092 µM; in data set [3], 0.09 µM; in [4], 4.5 µM; in [5] it was 0.37 µM; against Interstitial collagenase, greater than 200 µM. Besides, the IC50 stood at 10 µM in [6]; 7 µM in data set [7]; 1 µM in [8]; 10 µM in data set [9]; 7 µM in [10]; 1 µM in data set [11]. Moreover, the IC50 in data set [12] was 10 µM; in data set [13], 12 µM. Besides, the viability at 10 µM in data set [14], in [15] and in data set [16] was greater than 96% in each case.

As to `Cc1cc(C#N)ccc1N1CCN(S(=O)(=O)N2CSC[C@@H]2C(=O)NO)CC1`, the IC50 in [1] came out at 100 µM; in [2], 0.04 µM; in [3] it was 1.5 µM; in data set [4], 24 µM; in [5], 5.4 µM; on Interstitial collagenase it was 346 µM. Further, the IC50 in [6] came to 7 µM; in data set [7], 5 µM; in data set [8], 10 µM; in data set [9] it was 5 µM; in [10] it was 5 µM; in [11] it was 12 µM. Further, the 50% inhibitory concentration (IC50) in data set [12] and in data set [13] was 7 µM each time. The viability at 10 µM in data set [14], in data set [15] and in data set [16] was greater than 96% throughout.
